{
  "source": "ChEMBL document CHEMBL1773046",
  "about": "“Isoprenylated flavonoids and adipogenesis-promoting constituents from Morus nigra” (2011)",
  "key": {"3T3-L1 [1]": {"test_system": "3T3-L1", "assay": "Induction of mouse 3T3L1 cell differentiation assessed as increase in accumulation of intracellular lipid droplet at 25 uM by Oil red O staining", "assay_type": "functional, cell-based", "in_short": "(§1)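 Following 8-day differentiation with compound applied from induction (insulin/dexamethasone/IBMX, then insulin maintenance), intracellular lipid droplets visualized by Oil Red O staining and photographed.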"}, "3T3-L1 [2]": {"test_system": "3T3-L1", "assay": "Induction of GLUT4 gene expression in mouse 3T3L1 cells assessed as increase in GLUT4 protein level at 12.5 uM by Western blot analysis", "assay_type": "functional, cell-based", "in_short": "(§2)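 3T3-L1 cells grown in DMEM/10% NCS at 37 °C, 5% CO2. Two days post-confluence, differentiation induced with 2 μg/mL insulin, 1 μM dexamethasone and 0.125 mM IBMX in 10% FBS/DMEM, then kept in 10% FBS/DMEM plus 2 μg/mL insulin. Compound added at induction and left 8 days. Cells then harvested for target protein (RIPA lysate, immunoblot) or mRNA (TRIzol RNA, RT-qPCR).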"}, "3T3-L1 [3]": {"test_system": "3T3-L1", "assay": "Induction of aP2 gene expression in mouse 3T3L1 cells assessed as increase in mRNA level at 10 uM by qRT-PCR analysis", "assay_type": "functional, cell-based", "in_short": "as §2"}, "3T3-L1 [4]": {"test_system": "3T3-L1", "assay": "Induction of adipogenesis in mouse 3T3L1 cells assessed as increase in triglyceride level at 50 uM after 8 days relative to control", "assay_type": "functional", "in_short": "(§3)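 Differentiation protocol: confluent 3T3-L1 cells held 2 days, then induced with insulin (2 μg/mL), dexamethasone (1 μM) and IBMX (0.125 mM) in 10% FBS/DMEM, then maintained with insulin. Compound present from induction for 8 days. Cellular triglyceride quantified with an enzymatic kit and compared with untreated control.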"}, "3T3-L1 [5]": {"test_system": "3T3-L1", "assay": "Induction of adipogenesis in mouse 3T3L1 cells assessed as increase in triglyceride level at 12.5 uM after 8 days relative to control", "assay_type": "functional", "in_short": "as §3"}, "3T3-L1 [6]": {"test_system": "3T3-L1", "assay": "Induction of GLUT4 gene expression in mouse 3T3L1 cells assessed as increase in mRNA level at 10 uM by qRT-PCR analysis", "assay_type": "functional, cell-based", "in_short": "as §2"}, "3T3-L1 [7]": {"test_system": "3T3-L1", "assay": "Induction of GLUT4 gene expression in mouse 3T3L1 cells assessed as increase in GLUT4 protein level at 6.25 uM by Western blot analysis", "assay_type": "functional, cell-based", "in_short": "as §2"}, "3T3-L1 [8]": {"test_system": "3T3-L1", "assay": "Induction of aP2 gene expression in mouse 3T3L1 cells assessed as increase in aP2 protein level at 12.5 uM by Western blot analysis", "assay_type": "functional, cell-based", "in_short": "as §2"}, "3T3-L1 [9]": {"test_system": "3T3-L1", "assay": "Induction of aP2 gene expression in mouse 3T3L1 cells assessed as increase in aP2 protein level at 6.25 uM by Western blot analysis", "assay_type": "functional, cell-based", "in_short": "as §2"}, "3T3-L1 [10]": {"test_system": "3T3-L1", "assay": "Induction of adipogenesis in mouse 3T3L1 cells assessed as increase in triglyceride level at 25 uM after 8 days relative to control", "assay_type": "functional", "in_short": "as §3"}, "3T3-L1 [11]": {"test_system": "3T3-L1", "assay": "Induction of adipogenesis in mouse 3T3L1 cells assessed as increase in triglyceride level at 1 uM after 8 days relative to control", "assay_type": "functional", "in_short": "as §3"}, "3T3-L1 [12]": {"test_system": "3T3-L1", "assay": "Induction of mouse 3T3L1 cell differentiation assessed as increase in accumulation of intracellular lipid droplet at 1 uM by Oil red O staining", "assay_type": "functional, cell-based", "in_short": "as §1"}},
  "note": "Active and inactive are the calls of the source. No cut-off for these calls is given here.",
  "data": [
    {"molecule": "CC(C)=CC[C@]12Oc3cc4c(c(O)c3C(=O)[C@@]1(O)Oc1cc(O)ccc12)C[C@H](C(C)(C)O)O4", "values": [
      {"measurement": "Activity", "setting": "3T3-L1 [1]", "value": "inactive"}
    ]},
    {"molecule": "C=C(C)[C@@H]1Cc2c(cc(O)c3c2O[C@]2(CC=C(C)C)c4ccc(O)cc4O[C@]2(O)C3=O)O1", "values": [
      {"measurement": "Activity", "setting": "3T3-L1 [1]", "value": "inactive"}
    ]},
    {"molecule": "C=CC(C)(C)c1c(O)cc(O)c2c(=O)c(CC=C(C)C)c(-c3ccc(O)cc3O)oc12", "note": "[NIGRASIN I]", "values": [
      {"measurement": "Activity", "setting": "3T3-L1 [2]", "value": "Active"},
      {"measurement": "Activity", "setting": "3T3-L1 [3]", "value": "Active"},
      {"measurement": "Activity", "setting": "3T3-L1 [4]", "value": 250.63, "unit": "%"},
      {"measurement": "Activity", "setting": "3T3-L1 [5]", "value": 179.84, "unit": "%"},
      {"measurement": "Activity", "setting": "3T3-L1 [6]", "value": "Active"},
      {"measurement": "Activity", "setting": "3T3-L1 [1]", "value": "Active"},
      {"measurement": "Activity", "setting": "3T3-L1 [7]", "value": "Active"},
      {"measurement": "Activity", "setting": "3T3-L1 [8]", "value": "Active"},
      {"measurement": "Activity", "setting": "3T3-L1 [9]", "value": "Active"},
      {"measurement": "Activity", "setting": "3T3-L1 [10]", "value": 317.18, "unit": "%"}
    ]},
    {"molecule": "CC(C)=CCc1c(-c2ccc(O)cc2O)oc2c3c(cc(O)c2c1=O)O[C@H](C)C3(C)C", "note": "[NIGRASIN H]", "values": [
      {"measurement": "Activity", "setting": "3T3-L1 [2]", "value": "Active"},
      {"measurement": "Activity", "setting": "3T3-L1 [3]", "value": "Active"},
      {"measurement": "Activity", "setting": "3T3-L1 [4]", "value": 203.39, "unit": "%"},
      {"measurement": "Activity", "setting": "3T3-L1 [5]", "value": 102.16, "unit": "%"},
      {"measurement": "Activity", "setting": "3T3-L1 [6]", "value": "Active"},
      {"measurement": "Activity", "setting": "3T3-L1 [1]", "value": "Active"},
      {"measurement": "Activity", "setting": "3T3-L1 [7]", "value": "Active"},
      {"measurement": "Activity", "setting": "3T3-L1 [8]", "value": "Active"},
      {"measurement": "Activity", "setting": "3T3-L1 [9]", "value": "Active"},
      {"measurement": "Activity", "setting": "3T3-L1 [10]", "value": 143.94, "unit": "%"}
    ]},
    {"molecule": "C=C(C)C(O)CC/C(C)=C/CC/C(C)=C/C[C@@]12Oc3cc(O)cc(O)c3C(=O)[C@]1(O)Oc1cc(O)ccc12", "note": "(stereo partly specified)", "values": [
      {"measurement": "Activity", "setting": "3T3-L1 [1]", "value": "inactive"}
    ]},
    {"molecule": "CC(C)=CCc1c(O)cc2oc(-c3ccc(O)cc3O)c(CC=C(C)C)c(=O)c2c1O", "values": [
      {"measurement": "Activity", "setting": "3T3-L1 [1]", "value": "inactive"}
    ]},
    {"molecule": "CC(C)=CC[C@]12Oc3cc4c(c(O)c3C(=O)[C@@]1(O)Oc1cc(O)ccc12)C[C@@H](C(C)(C)O)O4", "values": [
      {"measurement": "Activity", "setting": "3T3-L1 [1]", "value": "inactive"}
    ]},
    {"molecule": "CC(C)=CC[C@]12Oc3cc4c(c(O)c3C(=O)[C@@]1(O)Oc1cc(O)ccc12)C[C@H](O)C(C)(C)O4", "values": [
      {"measurement": "Activity", "setting": "3T3-L1 [1]", "value": "inactive"}
    ]},
    {"molecule": "C=C(C)[C@H]1Cc2c(cc(O)c3c2O[C@]2(CC=C(C)C)c4ccc(O)cc4O[C@]2(O)C3=O)O1", "values": [
      {"measurement": "Activity", "setting": "3T3-L1 [1]", "value": "inactive"}
    ]},
    {"molecule": "CN(CCOc1ccc(CC2SC(=O)NC2=O)cc1)c1ccccn1", "note": "(stereo unspecified) [ROSIGLITAZONE]", "values": [
      {"measurement": "Activity", "setting": "3T3-L1 [11]", "value": 450.32, "unit": "%"},
      {"measurement": "Activity", "setting": "3T3-L1 [12]", "value": "Active"}
    ]},
    {"molecule": "CC(C)=CCC/C(C)=C/CC/C(C)=C/C[C@@]12Oc3cc(O)cc(O)c3C(=O)[C@]1(O)Oc1cc(O)ccc12", "values": [
      {"measurement": "Activity", "setting": "3T3-L1 [1]", "value": "inactive"}
    ]},
    {"molecule": "CC(C)=CC[C@]12Oc3cc4c(c(O)c3C(=O)[C@@]1(O)Oc1cc(O)ccc12)C[C@@H](O)C(C)(C)O4", "values": [
      {"measurement": "Activity", "setting": "3T3-L1 [1]", "value": "inactive"}
    ]}
  ]
}
